From PubChem
S1P4 agonist = activates the human S1P4 receptor; 220,000 tested, 0.35% active; S1P4-expressing cell line, agonist reporter assay; activation, % at 4.98 µM; AID 1509; O95977; in the data active means activation above about 11%;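 further: 0% = DMSO vehicle and 100% = reference agonist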
NPY-Y1 PAM-ag = human NPY-Y1 potentiation or agonism, primary screen | AID 1304 | 220,000 tested, 0.37% active | activation, % at 3.6 µM | NPY-Y1 expressing cells, potentiator/agonist activation | P25929; in the data active means activation above about 33%, passing the limit was not always enough;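 further: cells stimulated with NPY at EC10 then isoproterenol at EC100; 0% = low agonist plus stimulus and 100% = saturating agonist plus stimulus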
NPY-Y1 antag = antagonists of human neuropeptide Y receptor Y1. 200,000 tested, 1% active. HEK293-CNG Y1 cells, membrane potential fluorescence; NPY at EC95, then isoproterenol. inhibition, % at 3.6 µM. P25929. AID 1040;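 active means inhibition above the campaign mean inhibition of all tested compounds plus 3 SD, cut at about 20% in these data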;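 further: 0% = DMSO wells given NPY plus isoproterenol and 100% = isoproterenol alone without NPY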
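Material: Y1- and CNG-channel-expressing HEK293 cells / Probe or stimulus: NPY 25 nM then isoproterenol 1 µM plus Ro 20-1724 25 µM / Doses: 3.6 µM single dose, DMSO 0.4% / Schedule: compound incubation 1 h at room temperature, readout 45 min post-stimulation / Signal: membrane potential fluorescence / Benchmarks: isoproterenol-only wells as full block versus NPY-plus-isoproterenol wells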
S1P4 antag = antagonists of human S1P4 receptor | S1P4-expressing cells, antagonist mode, reporter read-out | 220,000 tested, 0.26% active | O95977 | inhibition, % at 4.98 µM; in the data active means inhibition above about 29%;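 further: 0% = wells stimulated with agonist and 100% = vehicle wells without agonist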
NPY-Y2 PAM-ag = potentiators or agonists of human neuropeptide Y receptor Y2. P49146. cells expressing NPY-Y2, potentiator/agonist read-out. activation, % at 3.6 µM. 220,000 tested, 0.45% active; in the data active means activation above about 27%;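 further: cells stimulated with NPY near EC25 plus isoproterenol at EC100; 0% = vehicle plus submaximal agonist and 100% = vehicle plus saturating agonist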
Target sequence (P49146 whole entry, looked up): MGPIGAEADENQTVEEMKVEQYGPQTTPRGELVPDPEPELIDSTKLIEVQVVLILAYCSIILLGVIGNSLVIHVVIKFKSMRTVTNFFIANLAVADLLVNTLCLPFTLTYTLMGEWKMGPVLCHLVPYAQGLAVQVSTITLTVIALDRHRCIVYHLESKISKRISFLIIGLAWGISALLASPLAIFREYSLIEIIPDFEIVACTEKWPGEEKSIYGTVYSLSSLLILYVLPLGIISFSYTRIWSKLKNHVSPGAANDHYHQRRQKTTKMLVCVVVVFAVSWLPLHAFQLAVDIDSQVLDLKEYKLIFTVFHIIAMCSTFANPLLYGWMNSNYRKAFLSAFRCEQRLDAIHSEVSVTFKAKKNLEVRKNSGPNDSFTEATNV
NPY Y2 blocker = NPY-Y2 (human) receptor antagonism | NPY-Y2 expressing cells, antagonist mode | inhibition, % at 2.7 µM | 140,000 tested, 0.99% active | AID 793;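 further: 0% = vehicle with agonist challenge and 100% = reference antagonist with challenge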
NPY1 antag conf = confirmation of human neuropeptide Y receptor Y1 antagonists | shares compounds with NPY-Y1 antag | HEK293-CNG NPY-Y1, membrane potential fluorescence, cAMP; NPY challenge against isoproterenol-raised cAMP | inhibition, % at 3.6 µM | 1,200 tested, 21% active; in the data active means inhibition above about 20%;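 further: 0% = vehicle with agonist plus stimulus and 100% = stimulus alone without agonist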
NPY-Y2 antag ct = antagonizes human NPY-Y2, counter-screen to NPY-Y1 antagonists. 1,200 tested, 28% active. inhibition, % at 3.6 µM. shares compounds with NPY-Y1 antag. HEK293 NPY-Y2 CNG membrane potential fluorescence, antagonism; cells given NPY, then isoproterenol;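 further: 0% = DMSO with agonist challenge and 100% = reference antagonist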
* hit, by the source's call; x = no result given. Rows were chosen to be rich in hits. Some 2.4% of all compounds tested hit in one or more screens of this group. Unless noted, no stated cut-off is given here; in the data, active means inhibition above about 17%; inactive means the rest.

SMILES	S1P4 agonist	NPY-Y1 PAM-ag	NPY-Y1 antag	S1P4 antag	NPY-Y2 PAM-ag	NPY Y2 blocker	NPY1 antag conf	NPY-Y2 antag ct
O=C(C[n+]1cc(-c2ccccc2)n2c1CCCCC2)c1ccc(Br)cc1	-2	-9	42*	-5	-9	x	22*	19*
Cc1ccc(-c2nnn(CC(=O)N(Cc3ccco3)C(C(=O)NC3CCCC3)c3cccs3)n2)o1 (configuration not stated)	2	-21	4	-21	-12	4	x	x
c1cnc(SCCCOc2ccc3ccccc3c2)nc1	1	-19	10	7	-10	12	x	x
Cc1cccc2nc(-c3cccnc3)c(NCCC(C)C)n12	1	0	22*	-18	-7	x	14	10
O=C(NCCCCc1ccccc1)C1CC(c2ccccc2[N+](=O)[O-])=NO1 (configuration not stated)	0	-24	10	2	-4	2	x	x
c1ccc(CSc2nc3ccccc3[nH]2)cc1	0	4	x	6	0	x	x	x
Cc1ccc(-c2cc(C(=O)NC3=NCCS3)c3cc(Br)ccc3n2)o1	1	21	-3	-11	9	0	x	x
O=C(c1cccs1)N1CCN(c2ncc(Br)cn2)CC1	1	12	x	-10	-7	x	x	x
COCC(=O)Nc1ccccc1C#N	3	-40	21*	7	-19	2	2	1
COc1ccc(-c2n(Cc3ccccc3)c3ccccc3[n+]2Cc2ccccc2)cc1	1	-19	62*	4	8	x	18	22*
CCc1ccc2[nH]c(=O)c(CN(CCN(C)C)C(=S)NCc3ccco3)cc2c1	0	-18	5	-11	-17	x	x	x
CC(Oc1ccc(F)cc1)C(=O)Nc1ccc2ccccc2c1 (configuration not stated)	2	-21	41*	-1	-2	16	14	11
O=C(c1cc2sccc2n1Cc1ccc(F)cc1)N1CCCc2ccccc21	-3	-30	24*	15	-10	15	12	19*
CCCCCCCCCCC[C@@H](C[C@@H]1OC(=O)[C@H]1CCCCCC)OC(=O)[C@H](CC(C)C)NC=O	1	6	6	8	-4	x	x	x
O=c1c2ccccc2c(=O)n(Cc2ccccc2)n1Cc1ccccc1	1	-26	1	-5	-1	6	x	x
CC(C)(C)c1ccc(-c2cn(-c3ccc(Br)cc3)c3[n+]2CCCS3)cc1	1	-46	55*	-12	-4	x	68*	32*
COCCCNC(=O)c1c(N)n(/N=C/c2cccnc2)c2nc3ccccc3nc12	-1	23	3	-7	21	4	x	x
CCCN(CCC)CCNC(=O)C1CCN(Cc2nc(-c3ccc(Cl)cc3)oc2C)CC1	-2	-54	24*	16	-27	13	13	28*
Cc1ccc(-n2c(CNc3ccc(F)cc3)nnc2SCC(=O)O)cc1	2	4	0	-17	-6	x	x	x
CCN(CC)CCCN(C(=O)Cn1nnc(-c2ccc(OC)c(OC)c2)n1)C(C(=O)NC(C)(C)C)c1ccc(F)cc1 (configuration not stated)	-1	-74	32*	-7	-54	x	21*	39*
CN(C[C@H](Cc1ccccc1)N(C[C@H](Cc1ccccc1)N(CCc1cc(C(F)(F)F)cc(C(F)(F)F)c1)N=O)N=O)N=O	1	-12	22*	8	-14	x	19	8
COC(=O)c1cc2oc(C)cc2n1CC(=O)Nc1ccc(OC)c(OC)c1OC	0	-13	-1	10	9	0	x	x
Cc1cc(C)cc(NC(=O)c2oc3ccccc3c2COc2ccccc2)c1	1	-31	23*	0	-18	-1	5	12
Cc1nc2nc(SCC(=O)O)nn2c(C)c1Cc1ccccc1Cl	1	-28	23*	5	-12	x	12	6
COc1cccc(C(=O)NC2CCCC2)c1	0	9	-6	-10	7	x	x	x
Cn1c(=O)c(=O)n(C)c2cc(S(=O)(=O)N3CCN(Cc4ccccc4)CC3)ccc21	0	7	4	0	25	0	x	x
O=C(c1ccccc1)C1CCN(CC(=O)N2CCN(c3ccccc3)CC2)CC1	0	-11	1	-9	5	x	x	x
Cc1cc(N/N=C2/CCCc3ccccc32)nc2ccccc12	0	-37	29*	-4	-23	x	32*	29*
